Converted amounts (≈) assume the structure as drawn.
Tests used:
Vero = experiment: Cytotoxicity against African green monkey Vero cells after 72 hrs by MTS-PMS assay; assay type: cell-based; conditions: Chlorocebus sabaeus
[1] = Protein binding in human plasma; assay type: ADME, cell-free; conditions: read-out: PPB
Cytochrome P450 3A4 = Cytochrome P450 3A4 (Homo sapiens, UniProt P08684); experiment: Inhibition of CYP3A4 (unknown origin); assay type: ADME
[2] = Ratio of AUC in mouse to MIC90 of replicating Mycobacterium tuberculosis H37Rv after 4 days by Alamar blue assay
Procedure, shortened: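 Mouse plasma exposure (AUC_inf, µg*h/mL) divided by the MIC90 against replicating H37Rv from the aerobic MABA assay.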

[3] = tested on: Mycobacterium tuberculosis; experiment: Antitubercular activity against replicating Mycobacterium tuberculosis H37Rv after 4 days by Alamar blue assay; assay type: functional; conditions: 96 h
Procedure, shortened: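 MIC90 against M. tuberculosis H37Rv under aerobic, replicating conditions (MABA). Tested at the Institute for Tuberculosis Research, University of Illinois at Chicago.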

[4] = tested on: Mycobacterium tuberculosis; experiment: Antitubercular activity against non-replicating Mycobacterium tuberculosis H37Rv after 10 days by LORA; assay type: functional; conditions: 240 h
Procedure, shortened: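 MIC90 against M. tuberculosis H37Rv under non-replicating conditions (LORA). Tested at the Institute for Tuberculosis Research, University of Illinois at Chicago.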

Chain of Cytochrome P450 3A4 (P08684 whole entry): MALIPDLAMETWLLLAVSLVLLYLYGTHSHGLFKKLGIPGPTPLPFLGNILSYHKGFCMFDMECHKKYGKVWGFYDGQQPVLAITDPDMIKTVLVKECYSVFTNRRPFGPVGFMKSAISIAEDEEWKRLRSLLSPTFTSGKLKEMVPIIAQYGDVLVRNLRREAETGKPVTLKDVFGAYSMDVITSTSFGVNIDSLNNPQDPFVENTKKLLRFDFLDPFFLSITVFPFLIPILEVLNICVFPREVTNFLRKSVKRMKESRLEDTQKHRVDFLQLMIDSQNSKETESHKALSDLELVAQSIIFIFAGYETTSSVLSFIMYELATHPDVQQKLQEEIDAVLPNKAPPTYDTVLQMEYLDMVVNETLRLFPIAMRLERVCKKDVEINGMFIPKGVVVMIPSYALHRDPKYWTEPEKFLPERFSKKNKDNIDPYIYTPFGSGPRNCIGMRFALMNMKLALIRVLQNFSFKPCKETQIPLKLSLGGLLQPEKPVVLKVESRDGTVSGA

Compound | IC50 (Vero) [µg/mL] | fraction unbound [1] | IC50 (Cytochrome P450 3A4) [µM] | Ratio [2] | MIC90 [3] [µg/mL] | MIC90 [4] [µg/mL]
COc1cc(C(O)(CCN(C)C)C(c2cc3cc(Br)ccc3nc2OC)c2ccnc(OC)c2OC)c(OC)nc1OC (racemic) | > 10 | < 0.001 |  |  |  | 
COc1cnc(OC)c(C(O)(CCN(C)C)C(c2cc3cc(Br)ccc3nc2OC)c2cccc(OC)c2F)c1 (racemic) | > 10 | < 0.001 |  |  |  | 
COc1nc2ccc(Br)cc2cc1C(c1cccc2c1OCO2)C(O)(CCN(C)C)c1cccnc1C (racemic) | > 10 | < 0.001 | > 10 |  |  | 
COc1nc2ccc(Br)cc2cc1C(c1cccc2c1OCO2)C(O)(CCN(C)C)c1cccnc1OC (racemic) | > 10 | < 0.001 | > 10 | 5.73 |  | 
COc1cccc(C(c2cc3cc(Br)ccc3nc2OC)C(O)(CCN(C)C)c2cnc(C)cc2C)c1OC (racemic) |  | < 0.001 |  | 104 |  | 
COc1cc(C(O)(CCN(C)C)C(c2cc3cc(Br)ccc3nc2OC)c2ccnc(OC)c2OC)cnc1OC (racemic) | > 10 | < 0.001 |  | 71.3 |  | 
COc1cc(C(O)(CCN(C)C)C(c2cc3cc(Br)ccc3nc2OC)c2cccc(OC)c2F)c(OC)cn1 (racemic) | > 10 | < 0.001 |  |  |  | 
COc1cccc(C(c2cc3cc(C#N)ccc3nc2OC)C(O)(CCN(C)C)c2cc(C)nc(C)c2)c1F (racemic) | > 10 | < 0.001 | > 10 |  |  | 
CCc1cc(C(O)(CCN(C)C)C(c2cc3cc(Br)ccc3nc2OC)c2cccc(OC)c2F)cc(CC)n1 (racemic) | > 10 | < 0.001 |  |  |  | 
COc1cccc(C(c2cc3cc(Br)ccc3nc2OC)C(O)(CCN(C)C)c2cc(C)cnc2C)c1OC (racemic) | > 10 | < 0.001 |  | 19.9 |  | 
CCOc1cc(C(O)(CCN(C)C)C(c2cc3cc(Br)ccc3nc2OC)c2ccnc(OC)c2OC)cc(OC(C)C)n1 (racemic) | > 10 | < 0.001 |  |  |  | 
COc1nc2ccc(Br)cc2cc1C(c1cccc(C)c1)C(O)(CCN(C)C)c1cccnc1OC (racemic) | > 10 | < 0.001 | > 10 | 19.3 |  | 
COc1nc2ccc(C#N)cc2cc1C(c1cccc(F)c1)C(O)(CCN(C)C)c1cncc(C)c1 (racemic) | > 10 | < 0.001 |  |  |  | 
CCOc1cc(C(O)(CCN(C)C)C(c2cc(OC)nc(OC)c2)c2cc3cc(Br)ccc3nc2OC)cc(OC(C)C)n1 (racemic) | > 10 | < 0.001 |  | 1650 |  | 
COc1cccc(C(c2cc3cc(Br)ccc3nc2OC)C(O)(CCN(C)C)c2cc(C)nc(C)c2)c1OC (racemic) |  |  |  |  | 0.04 (≈ 0.0673 µM) | 0.07 (≈ 0.118 µM)
COc1cccc(C(c2cc3cc(Br)ccc3nc2OC)C(O)(CCN(C)C)c2ccc(C)nc2)c1F (racemic) | > 10 | < 0.001 | > 10 |  |  | 
COc1cccc(C(O)(CCN(C)C)C(c2cc3cc(Br)ccc3nc2OC)c2cccc3c2OCO3)n1 (racemic) | > 10 | < 0.001 |  | 10.4 |  | 
COc1cccc(C(c2cc3cc(C#N)ccc3nc2OC)C(O)(CCN(C)C)c2cc(C)nc(C)c2)c1OC (racemic) | > 10 | < 0.001 |  | 6.17 |  | 
COc1nc2ccc(Br)cc2cc1C(c1cccc(C)c1)C(O)(CCN(C)C)c1cccnc1C (racemic) | > 10 | < 0.001 | > 10 |  |  | 
COc1nc2ccc(C#N)cc2cc1C(c1cccc(C)c1)C(O)(CCN(C)C)c1cccnc1OC (racemic) | > 10 | < 0.001 | > 10 | 2.25 |  | 
COc1cccc(C(c2cc3cc(Br)ccc3nc2OC)C(O)(CCN(C)C)c2cccc(C)n2)c1F (racemic) | > 10 | < 0.001 |  |  |  | 
CCc1cc(C(O)(CCN(C)C)C(c2cc3cc(C#N)ccc3nc2OC)c2cccc(OC)c2F)cc(CC)n1 (racemic) | > 10 | < 0.001 |  |  |  | 
COc1nc2ccc(Br)cc2cc1[C@@H](c1ccccc1)[C@@](O)(CCN(C)C)c1cccc2ccccc12 [BEDAQUILINE] | > 10 | < 0.001 |  |  |  | 

From ChEMBL document CHEMBL4480421 (Bioorg Med Chem, 2019)
